Compound activity: PubChem BioAssay, several laboratories
MT1-MMP act inh: inhibitors of human MT1-MMP activation; HT1080 RFP-PRO-GFP cells, GFP/RFP ratio fluorescence, overnight; percent of plate control window, DMSO zero; GFP/RFP ratio change, % at 20 µM; 360,000 tested, 0.061% active;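 active means GFP/RFP ratio change of at least 30% with cell ATP level not reduced by more than half and red fluorescence within 50% of control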
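Material: RFP-PRO-GFP reporter HT1080 cells. Dosing: single-point 20 µM compound, 1% DMSO. Controls: DMSO and RFP-L50D-GFP cell wells. Timing: cells overnight before dosing, compound overnight, 37 °C, 5% CO2. Measure: GFP/RFP fluorescence ratio.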
CendR NRP1 mod: modulators of CendR peptide binding to human neuropilin-1 | O14786 | FAM-RPARPAR peptide binding to NRP-1, fluorescence polarization | inhibition, % at 25 µM | 360,000 tested, 0.85% active | AID 602438;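 active means inhibition or corrected inhibition above about 18%, plus a signal ratio from 0.5 to 1.5, limit read from the data, passing the limit was not always enough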
Target sequence (O14786 whole entry, looked up): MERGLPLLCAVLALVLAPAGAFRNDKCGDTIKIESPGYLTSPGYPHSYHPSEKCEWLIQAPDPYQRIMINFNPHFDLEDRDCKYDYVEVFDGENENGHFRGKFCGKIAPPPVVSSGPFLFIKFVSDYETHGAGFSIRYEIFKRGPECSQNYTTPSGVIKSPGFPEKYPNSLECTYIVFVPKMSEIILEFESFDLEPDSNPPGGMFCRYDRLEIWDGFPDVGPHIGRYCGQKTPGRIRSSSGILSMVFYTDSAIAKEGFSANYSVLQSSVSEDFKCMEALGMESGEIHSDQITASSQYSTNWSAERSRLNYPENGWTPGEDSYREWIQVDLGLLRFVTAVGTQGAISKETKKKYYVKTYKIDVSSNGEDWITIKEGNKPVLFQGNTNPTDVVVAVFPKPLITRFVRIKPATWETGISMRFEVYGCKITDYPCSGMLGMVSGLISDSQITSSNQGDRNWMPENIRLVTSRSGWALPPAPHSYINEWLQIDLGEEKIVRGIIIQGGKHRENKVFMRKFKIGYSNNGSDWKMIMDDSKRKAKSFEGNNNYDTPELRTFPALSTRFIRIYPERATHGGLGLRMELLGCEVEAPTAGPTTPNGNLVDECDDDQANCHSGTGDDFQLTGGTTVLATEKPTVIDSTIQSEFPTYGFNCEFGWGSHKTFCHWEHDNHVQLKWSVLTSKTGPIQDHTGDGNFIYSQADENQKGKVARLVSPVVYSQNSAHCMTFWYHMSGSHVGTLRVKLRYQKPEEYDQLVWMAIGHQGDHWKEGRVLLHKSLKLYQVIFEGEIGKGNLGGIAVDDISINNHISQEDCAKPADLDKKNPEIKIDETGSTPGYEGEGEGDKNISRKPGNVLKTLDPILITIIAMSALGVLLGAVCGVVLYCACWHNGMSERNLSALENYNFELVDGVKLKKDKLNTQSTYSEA
MIN6 prolif: MIN6 beta-cell proliferation induction; MIN6 cells proliferation, ATPlite luminescence, 48 h; cells starved in 0.2% serum; 100% = growth in 10% serum; proliferation, % at 10 µM; 330,000 tested, 0.29% active;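 active means compounds whose signal lies at least 3.5 SD above the mean of all wells on their plate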
Myeloid diff MLP: promotes myeloid progenitor differentiation | 360,000 tested, 1% active | calls only at 10 µM | ER-HoxA9 myeloid progenitors, lysozyme-GFP differentiation, flow cytometry;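 active means normalized GFP-positive differentiation at or above the plate's own cutoff, the solvent-only control mean plus 3 SD; inconclusive means no clear call, values can overlap the other calls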;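 further: cells exposed to compound for four days before flow analysis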
SENP1 inh: blocks the human SENP1 SUMO protease catalytic domain. 360,000 tested, 0.21% active. AID 624204. recombinant SENP1 catalytic domain, CyPet-SUMO1-YPet FRET cleavage. Q9P0U3. inhibition, % at 10 µM;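 active means inhibition at least 30% at 10 µM, raw YFP signal under a set limit, fluorescence ratio 0.5 to 1.5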
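Controls: no-enzyme wells low, DMSO-plus-enzyme wells high control. Test system: human recombinant His6-tagged SENP1 catalytic domain enzyme. Reagent: SFCypet-SUMO1-SFYpet FRET protein substrate, 25 nM final. Doses: one dose per compound, 10 µM, 0.5% DMSO. Detection: FRET, CFP and YFP emission. Timing: 50 min reaction at room temperature.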
DAGLB inhibitor: blocks human DAGLB lipase activity; inhibition, % at 5.17 µM; HEK293T DAGLB membrane lysate, EnzChek fluorogenic substrate; 340,000 tested, 0.059% active; AID 504411; Q8NCG7; in the data active means inhibition above about 34%
Each line names hits and unclear results; the compound was inactive in the other large screens. Shown are actives, neighbours in structure and some others; about 2.4% of the full set was active somewhere.

COc1ccc(C2/C=C\CN(C(=O)C3CCCCC3)CC(=O)N2Cc2ccc(F)cc2)cc1 (stereo unspecified)	CendR NRP1 mod 34
Cc1ccc(Cl)cc1NC(=O)CC1NC2CCCCC2NC1=O (stereo unspecified)	Myeloid diff MLP active
COc1cc(C(=O)NCCC(=O)NCCc2ccc(Cl)cc2)cc(OC)c1OC	none
N#C/C(=C/c1ccc([N+](=O)[O-])cc1)C(N)=O	none
COC(=O)[C@]12CCCCC=C1N(CCc1ccc(OC)c(OC)c1)C(=O)[C@H](CC(=O)NCCC(C)C)C2	none (no result: MIN6 prolif, DAGLB inhibitor)
CCCCC1=CC2=CC(=O)C(C)(OC(=O)CC)C(=O)C2=CN1C(CO)CO (stereo unspecified)	CendR NRP1 mod 35
Cn1c(=O)c2[nH]c(CCCCCc3nc4ccccc4[nH]3)nc2n(C)c1=O	none (no result: MIN6 prolif, DAGLB inhibitor)
O=C(COC(=O)C(CO)NS(=O)(=O)c1ccc(Br)cc1)Nc1ccc2c(c1)OCCO2 (stereo unspecified)	none
COc1cccc(/C=N/NC(=O)C(=O)Nc2ccccc2OC(F)(F)C(F)F)c1O	Myeloid diff MLP active, SENP1 inh 35
CCC(CC)C(=O)c1c[nH]c(C(=O)NCc2ccccc2OC)c1	none
O=C(NNc1ncnc2c1cnn2-c1ccc(F)cc1)c1ccco1	CendR NRP1 mod 29
COc1ccc(OC)c(S(=O)(=O)NC(=O)C2(C)CCN2C(=O)Cc2ccccc2)c1 (stereo unspecified)	none (no result: MIN6 prolif, DAGLB inhibitor)
O=C(NCCc1ccccc1)c1cccc(NC(=O)C2CCC2)c1	none (no result: MIN6 prolif)
O=C(O)c1ccc(N=c2oc3cc(O)ccc3cc2C(=O)NCc2ccccc2)cc1	none
CCOC(=O)c1cc2c(=O)n3ccccc3nc2n(CC2CCCO2)c1=NC(=O)/C=C/c1ccccc1 (stereo unspecified)	CendR NRP1 mod 29.4
Cc1c(C(=O)Nc2ccccc2)csc1-c1ccccc1	none
CCCN(CCC)c1ccc(/C=C/c2ccc3cc(OCC)ccc3n2)cc1	Myeloid diff MLP active (no result: MIN6 prolif)
Cc1c(CCC(=O)NCCCCCC(=O)O)c(=O)oc2c(C)c3oc4c(c3cc12)CCCC4	none
O=C1C=C(c2ccc(F)c(Cl)c2)C[C@@H](c2ccc(F)cc2)C1	CendR NRP1 mod 24
COc1cc(OC)c(C(=O)C=Cc2ccc(OC)c(OC)c2)c(OC)c1	none (no result: MT1-MMP act inh, MIN6 prolif)
CCCC(=O)Nc1nc2ccc(OCC)cc2s1	none
COC(=O)[C@@]12CCCCN1[C@H](c1ccc(-c3ccc(OC)cc3)cc1)[C@H]1C(=O)N(C)C(=O)[C@H]12	Myeloid diff MLP active
CN(C)c1ccc(N/C=C/C(=O)c2ccc(F)cc2)cc1	SENP1 inh 67
CSc1ccc(CNC(=O)CCn2ccc3cc(S(=O)(=O)N4CCCC4)ccc32)cc1	none
COc1ccc2c(C)cc(SCC(=O)N(C)C3CCS(=O)(=O)C3)nc2c1 (stereo unspecified)	Myeloid diff MLP active
CCOC(=O)/C=C1\CC(C(=O)OCC)Oc2ccccc21 (stereo unspecified)	none (no result: MIN6 prolif)
CCOC(=O)C1=C(c2ccccc2)OC(N)=C(C#N)C1C(C)C (stereo unspecified)	CendR NRP1 mod 50
CCc1ccccc1OCC(=O)Nc1ccc(N2CCCC2)cc1C	Myeloid diff MLP active
Nc1ccn(CC(=O)NCc2ccc3[nH]ccc3c2)c(=O)n1	CendR NRP1 mod 32.1
COC(=O)[C@H]1C2CCC(C(=O)OC)(CC2)[C@H]1C(=O)OC	none
COC(=O)c1ccccc1NS(=O)(=O)c1ccc(NC(C)=O)cc1	CendR NRP1 mod 35.1
Cn1ncc([N+](=O)[O-])c1C(=O)NC1CCCCC1	none
Cc1cc(NC(=O)COC(=O)C2CCN(S(=O)(=O)c3ccccc3)CC2)c([N+](=O)[O-])cc1C	CendR NRP1 mod 23
O=C(O)C1=C[C@@H](c2ccc(C(F)(F)F)cc2)C[C@@H](OCCCCO)O1	CendR NRP1 mod 28
COc1ccc(C(=O)N/C(=C/c2cccs2)C(=O)NN)cc1OC	none
OC(c1ccco1)c1nc(-c2ccc(F)c(Cl)c2)cs1 (stereo unspecified)	none (no result: MIN6 prolif, DAGLB inhibitor)
CCCCN1Cc2ccccc2Oc2cc(Br)ccc2S1(=O)=O	Myeloid diff MLP active (no result: MIN6 prolif)
OCC(O)C1OC(Nc2ccc(Cl)cc2)C(O)C1O (stereo unspecified)	Myeloid diff MLP active
O=c1c2ccccc2sc2ccc(NCCCN3CCOCC3)cc12	Myeloid diff MLP active
